Activity calls are given as the source filed them. No cut-off for these calls is given here.
Key:
[1] = Toxicity in BALB/c mouse xenografted with mouse 4T1 cells assessed as change in serum creatinine level at 10 mg/kg administered intratumorally and measured after 24 days; assay type: organism-based; settings: in vivo, other, 576 h
4T1 [2] = experiment: Antitumour activity against mouse 4T1 cells xenografted in BALB/c mouse assessed as increase in damage of tumor tissue at 10 mg/kg administered intratumorally and measured after 24 days by H and E staining based inverted optical microscopic method; assay type: functional, organism-based
Method in brief: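 Tumours from 4T1-bearing BALB/c mice given 6 doses of 10 mg/kg (saline control) were sectioned and stained with H&E, plus CD31, Ki-67 and TUNEL.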

[3] = Stability in fetal bovine serum assessed as parent compound remaining measured after 12 hrs by RP-HPLC analysis; assay type: ADME, cell-free, Bos taurus; settings: cattle, read-out: Stability
Method in brief: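 Peptides incubated in serum, and the fraction of intact YSL was measured over time up to 12 h, including a 4 h point.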

4T1 [4] = experiment: Antiproliferative activity against mouse 4T1 cells assessed as cell death at 0.2 mM incubated for 24 hrs by MTT assay relative to control; assay type: functional
Method in brief: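 Mouse 4T1 breast cancer cells exposed for 24 h (doses include 0.1 and 0.2 mM), then read by MTT for viability or cell death. Mean ± SD, n = 6.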

Erythrocyte = experiment: Hemolytic activity in BALB/c mouse RBC at 3.2 mM incubated for 2 hrs by UV-Vis spectrophotometric analysis; assay type: ADME, cell-based; settings: 3200 µM
Method in brief: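 Hemolysis assay on red blood cells with dendrimers up to 3.2 mM. Result is expressed as hemolysis rate, with under 5% taken as acceptable.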

4T1 [5] = experiment: Induction of apoptosis in mouse 4T1 cells at 0.4 mM incubated for 24 hrs by PI staining based inverted microscopic method; assay type: functional, cell-based
Method in brief: (§1)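 Live–dead staining of 4T1 cells after 24 h exposure to 0.4 mM, read by PI staining. A 0.8 mM level was also examined.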

4T1 [6] = experiment: Induction of cell death in mouse 4T1 cells incubated for 24 hrs by PI staining based inverted microscopic method; assay type: functional; method in brief: as §1
4T1 [7] = experiment: Induction of cell cycle arrest in mouse 4T1 cells assessed as accumulation at G0/G1 phase at 0.4 mM incubated for 24 hrs by PI staining based flow cytometric analysis (reference value: 37.78%); assay type: functional
4T1 [8] = experiment: Induction of cell cycle arrest in mouse 4T1 cells assessed as accumulation at G2/M phase at 0.4 mM incubated for 24 hrs by PI staining based flow cytometric analysis (reference value: 19.82%); assay type: functional
4T1 [9] = experiment: Induction of apoptosis in mouse 4T1 cells assessed as viable cells at 0.4 mM incubated for 24 hrs by Annexin V-FITC/PI based FACS analysis (reference value: 92.2%); assay type: functional; settings: 4T1, 24 h, read-out: Activity
4T1 [10] = experiment: Induction of apoptosis in mouse 4T1 cells assessed as early apoptotic cells at 0.4 mM incubated for 24 hrs by Annexin V-FITC/PI based FACS analysis (reference value: 0.76%); assay type: functional
4T1 [11] = experiment: Induction of apoptosis in mouse 4T1 cells assessed as late apoptotic cells at 0.4 mM incubated for 24 hrs by Annexin V-FITC/PI based FACS analysis (reference value: 6.62%); assay type: functional
4T1 [12] = experiment: Inhibition of cell migration in mouse 4T1 cells assessed as wound closure rate at 0.2 mM measured up to 36 hrs by inverted optical microscopic method based wound healing assay (reference value: 82%); assay type: functional; parameters: scale not given: the % may be the effect or the level left
4T1 [13] = experiment: Inhibition of cell migration in mouse 4T1 cells assessed as migration frequency at 0.2 mM incubated for 24 hrs by crystal violet staining based transwell assay relative to control; assay type: functional; parameters: scale not given: the % may be the effect or the level left
Method in brief: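 4T1 cells, Transwell migration with 24 h exposure to 0.2 mM. Migration rate comes from counting cells on the bottom of the porous membrane. Mean ± SD, n = 3.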

4T1 [14] = experiment: Inhibition of metastasis in mouse 4T1 cells assessed as formation of pseudopods at 0.2 mM incubated for 24 hrs by SEM analysis; assay type: functional, cell-based
Method in brief: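 4T1 cells treated 24 h, then imaged by scanning electron microscopy for pseudopod formation. Dendrimers were tested at 0.2 mM and the reference at 10–5 mM.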

4T1 [15] = experiment: Inhibition of metastasis in mouse 4T1 cells assessed as disruption in F-actin arrangement at 0.2 mM incubated for 24 hrs by Hoechst 33342 staining based confocal laser scanning microscopic method; assay type: functional, cell-based
Method in brief: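 After 24 h at 0.2 mM, 4T1 cells were stained for F-actin with Alexa Fluor 488 phalloidin and for nuclei with Hoechst 33342, then imaged by fluorescence for cytoskeletal arrangement and cell morphology.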

4T1 [16] = experiment: Inhibition of metastasis in mouse 4T1 cells assessed as shortening in actin filaments at 0.2 mM incubated for 24 hrs by Hoechst 33342 staining based confocal laser scanning microscopic method; assay type: functional, cell-based
Method in brief: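 After 24 h treatment, 4T1 cells were stained with Alexa Fluor 488 phalloidin for F-actin and Hoechst 33342 for nuclei, then imaged by fluorescence microscopy to assess cytoskeleton and cell morphology.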

4T1 [17] = experiment: Antitumour activity against mouse 4T1 cells xenografted in BALB/c mouse assessed as inhibition in tumor growth at 10 mg/kg administered intratumorally and measured every 3 days for 24 days; assay type: functional, organism-based
Method in brief: (§2)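 BALB/c mice bearing subcutaneous 4T1 tumours received 6 doses of 10 mg/kg, with equal YSL-monomer molar amounts across compounds and saline as control. Tumour volume growth curves and body weights were tracked. Mean ± SD, n = 5.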

4T1 [18] = experiment: Antitumour activity against mouse 4T1 cells xenografted in BALB/c mouse assessed as increase in cytotoxic tumor cell death at 10 mg/kg administered intratumorally and measured after 24 days by H and E staining based inverted optical microscopic method; assay type: functional, organism-based
Method in brief: (§3)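 BALB/c mice bearing subcutaneous 4T1 tumours received 6 doses at 10 mg/kg body weight, matched for YSL monomer molar amount, with saline as control. Tumour sections were stained for H&E, CD31, Ki-67 and TUNEL. n = 5.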

4T1 [19] = experiment: Antitumour activity against mouse 4T1 cells xenografted in BALB/c mouse assessed as increase in number of TUNEL positive cells at 10 mg/kg administered intratumorally and measured after 24 days by H and E staining based inverted optical microscopic method; assay type: functional, organism-based; method in brief: as §3
4T1 [20] = experiment: Antitumour activity against mouse 4T1 cells xenografted in BALB/c mouse assessed as reduction in size of lung tumor metastatic nodules at 10 mg/kg administered intratumorally and measured after 24 days by H and E staining based inverted optical microscopic method; assay type: functional, organism-based
Method in brief: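 After 6 doses of 10 mg/kg to 4T1 tumour-bearing BALB/c mice (saline control), lungs were photographed whole and examined histopathologically for the number and size of metastatic nodules.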

[21] = Toxicity in BALB/c mouse xenografted with mouse 4T1 cells assessed as induction of morphological lesions in liver at 10 mg/kg administered intratumorally and measured after 24 days by H and E staining based inverted optical microscopic method; assay type: organism-based; settings: in vivo, other, 576 h
[22] = Toxicity in BALB/c mouse xenografted with mouse 4T1 cells assessed as induction of morphological lesions in spleen at 10 mg/kg administered intratumorally and measured after 24 days by H and E staining based inverted optical microscopic method; assay type: organism-based; settings: in vivo, other, 576 h
[23] = Toxicity in BALB/c mouse xenografted with mouse 4T1 cells assessed as induction of morphological lesions in kidney at 10 mg/kg administered intratumorally and measured after 24 days by H and E staining based inverted optical microscopic method; assay type: organism-based; settings: in vivo, other, 576 h
[24] = Toxicity in BALB/c mouse xenografted with mouse 4T1 cells assessed as change in body weight at 10 mg/kg administered intratumorally and measured after 24 days; assay type: organism-based; settings: in vivo, other, 576 h; method in brief: as §2

Structure (SMILES): COC(=O)[C@H](CCCCNC(=O)[C@H](CCCCNC(=O)[C@H](CCCCNC(=O)[C@H](CC(C)C)NC(=O)[C@H](CO)NC(=O)[C@@H](N)Cc1ccc(O)cc1)NC(=O)[C@H](CC(C)C)NC(=O)[C@H](CO)NC(=O)[C@@H](N)Cc1ccc(O)cc1)NC(=O)[C@H](CCCCNC(=O)[C@H](CC(C)C)NC(=O)[C@H](CO)NC(=O)[C@@H](N)Cc1ccc(O)cc1)NC(=O)[C@H](CC(C)C)NC(=O)[C@H](CO)NC(=O)[C@@H](N)Cc1ccc(O)cc1)NC(=O)[C@H](CCCCNC(=O)[C@H](CCCCNC(=O)[C@H](CC(C)C)NC(=O)[C@H](CO)NC(=O)[C@@H](N)Cc1ccc(O)cc1)NC(=O)[C@H](CC(C)C)NC(=O)[C@H](CO)NC(=O)[C@@H](N)Cc1ccc(O)cc1)NC(=O)[C@H](CCCCNC(=O)[C@H](CC(C)C)NC(=O)[C@H](CO)NC(=O)[C@@H](N)Cc1ccc(O)cc1)NC(=O)[C@H](CC(C)C)NC(=O)[C@H](CO)NC(=O)[C@@H](N)Cc1ccc(O)cc1
- Activity [1]: Non-Toxic
- Activity (4T1 [2]): Active
- remaining at 12 h [3]: > 80%
- Activity (4T1 [4]): 20%
- Activity (Erythrocyte): Non-Toxic
- Activity (4T1 [5]): Active
- Activity (4T1 [6]): Dose-dependent effect
- Activity (4T1 [7]): 44.44%
- Activity (4T1 [8]): 7.08%
- viability at 400 µM (4T1 [9]): 37.5%
- Activity (4T1 [10]): 3.95%
- Activity (4T1 [11]): 56.2%
- Activity (4T1 [12]): 30%
- Activity (4T1 [13]): 10%
- inhibition (4T1 [14]): inactive
- F-actin disruption (qualitative) (4T1 [15]): Active
- inhibition (4T1 [16]): Active
- Activity (4T1 [17]): Active
- Activity (4T1 [18]): Active
- Activity (4T1 [19]): Active
- Activity (4T1 [20]): Active
- Activity [21]: Non-Toxic
- Activity [22]: Non-Toxic
- Activity [23]: Non-Toxic
- Activity [24]: Non-Toxic
